Experiment [1] can be described thus: Cytotoxicity against human PC3 cells at 250 uM after 48 hrs by alamar blue assay. In kind it is functional. The following applies: PC-3, 48 h. The method in brief:
(§1)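 Single 250 µM concentration. Cells seeded at 3 × 10^3/well in F-12K with 10% FBS and 2 mM L-glutamine, then adhered overnight. Exposure was 48 h at 37 °C, 5% CO2, alongside 0.5% DMSO vehicle and 1.5 mM H2O2 controls. Viability was measured by resazurin reduction (0.25 mg/mL stock, 3 h) with fluorescence read at […], em 590 nm.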
On the technique in general: Resazurin is reduced to fluorescent resorufin, in cell work by metabolically active cells.

The target in experiment [2] is Eukaryotic translation initiation factor 4E-binding protein 1 (Homo sapiens) (UniProt Q13541). The experiment is described as follows: Induction of 4E-BP1 phosphorylation at Ser65 in human A549 cells at 250 uM after 6 hrs by Western blotting analysis. Format: cell-based. The method in brief: (§2)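 A549 cells were exposed to 250 and 500 µM for 6 h, harvested and lysed. Equal total protein was loaded for SDS-PAGE and immunoblot. Probes were p-4E-BP1 (T37/46, S65, T70), p-S6 (S235/236), eIF4E and cleaved PARP, detected by chemiluminescence.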
On the technique in general: Immunoblotting shows a protein as a band on a membrane.

The subject of experiment [3] is A549. The experiment can be described thus: Cytotoxicity against human A549 cells at 250 uM after 48 hrs by alamar blue assay. Conditions: A549, 48 h. In kind it is functional. The method in brief: as §1
In experiment [4] the target is Eukaryotic translation initiation factor 4E-binding protein 1 (Homo sapiens) (UniProt Q13541). The experiment is described as follows: Induction of 4E-BP1 phosphorylation at Thr70 in human A549 cells at 500 uM after 6 hrs by Western blotting analysis. In kind it is cell-based. Put shortly: as §2
Experiment [5] shares this target. The experiment can be described thus: Induction of 4E-BP1 phosphorylation at Ser65 in human A549 cells at 500 uM after 6 hrs by Western blotting analysis. Format: cell-based. Put shortly:
as §2

Experiment [6] deals with A549. The experiment is described as follows: Cytotoxicity against human A549 cells after 48 hrs by alamar blue assay. In kind it is functional, cell-based. The following applies: A549, 48 h. The method in brief: (§3)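 Cells seeded at 3 × 10^3/well in F-12K with 10% FBS, 2 mM L-glutamine and penicillin/streptomycin, then left to adhere overnight. Medium was replaced with nine 2- or 3-fold dilutions, with 0.5% DMSO vehicle and 1.5 mM H2O2 controls. Incubation was 48 h at 37 °C, 5% CO2. Resazurin (0.25 mg/mL stock) was added for 3 h and fluorescence read ([…], em 590 nm). IC50 came from a nonlinear dose-response fit; mean ± SD, triplicates, three independent experiments.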

For experiment [7], the target named is Eukaryotic translation initiation factor 4E-binding protein 1 (Homo sapiens) (UniProt Q13541). The experiment is described as follows: Induction of 4E-BP1 phosphorylation at Thr37/46 in human A549 cells at 250 uM after 6 hrs by Western blotting analysis. Format: cell-based. Put shortly: as §2
Experiment [8] in a line: Cytotoxicity against human PC3 cells after 48 hrs by alamar blue assay. The following applies: PC-3, 48 h. In kind it is functional, cell-based. The method in brief:
as §3

The target of experiment [9] is Small ribosomal subunit protein eS6 (Homo sapiens) (UniProt P62753). The experiment is described as follows: Inhibition of S6 ribosomal protein phosphorylation in human A549 cells at 250 to 500 uM after 6 hrs by Western blotting analysis. In kind it is cell-based. Put shortly: as §2
Experiment [10] has as its system A549. The experiment can be described thus: Increase in PARP cleavage in human A549 cells at 250 to 500 uM after 6 hrs by Western blotting analysis. Format: cell-based. Put shortly:
as §2

For experiment [11], the target named is Eukaryotic translation initiation factor 4E-binding protein 1 (Homo sapiens) (UniProt Q13541). The experiment can be described thus: Induction of 4E-BP1 phosphorylation at Thr37/46 in human A549 cells at 500 uM after 6 hrs by Western blotting analysis. Format: cell-based. The method in brief:
as §2

The target is the same in experiment [12]. The experiment can be described thus: Induction of 4E-BP1 phosphorylation at Thr70 in human A549 cells at 250 uM after 6 hrs by Western blotting analysis. Format: cell-based. Put shortly:
as §2

SMILES strings stand for the structures. pIC50: −log10 of the molar value. Calls of active or inactive are those of the source. No cut-off for these calls is given here. Where only a bound is given, the exact number is not on record here.

One may read the inhibition as the relative decrease from the control value, in per cent. Usually pIC50 stands for the negative decadic logarithm of the IC50, by convention in mol/L. Read a low pIC50 as a high IC50.

Eukaryotic translation initiation factor 4E-binding protein 1 (Homo sapiens), sequence (Q13541 whole entry): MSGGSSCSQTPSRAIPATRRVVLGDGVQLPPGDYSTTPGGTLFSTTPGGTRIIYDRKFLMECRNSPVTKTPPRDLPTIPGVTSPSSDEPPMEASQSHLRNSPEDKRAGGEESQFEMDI

On to `C=C(C)[C@@H]1CC=C(CN(OC)C2O[C@H](CN=[N+]=[N-])[C@@H](N=[N+]=[N-])[C@H](O)[C@H]2O)CC1` (stereo not given in full), for which the inhibition at 250 µM in [1] and in [3] was > 40% in each case. In addition, the outcome in experiment [2], in experiment [4], in [5], in experiment [7], in [10] and in [11] was Active. In experiment [12], the outcome was Active. The figures for the pIC50 in [6] and in [8] were 4.36 and 4.24, respectively. Besides, the inhibition result in [9] is “Active”.
For the molecule `C=C(C)[C@@H]1CC=C(CN(OC)C2O[C@H](CNC(=O)CCCCCCCCC)[C@@H](O)[C@H](O)[C@H]2O)CC1` (stereo not given in full), the inhibition at 250 µM in [1] and in [3] was > 40% each time. Further, the negative-log IC50 (pIC50) in experiment [6] was 4.85; in experiment [8], 4.52.
On to `C=C(C)[C@@H]1CC=C(CN(OC)C2O[C@@H](CO)[C@H](N=[N+]=[N-])[C@@H](O)[C@@H]2O)CC1` (stereo not given in full), for which the inhibition at 250 µM in experiment [1] and in experiment [3] was > 40% in each case. Moreover, the pIC50 in experiment [6] is 3.35; in experiment [8], 3.58.
With `C=C(C)[C@@H]1CC=C(CN(OC)C2O[C@H](CO)[C@@H](O)[C@H](O)[C@H]2N=[N+]=[N-])CC1` (stereo not given in full), the inhibition at 250 µM in experiment [1] and in experiment [3] was > 40% in each case. The pIC50 in experiment [6] is 3.66; in experiment [8] it was 3.75.
As to `C=C(C)[C@@H]1CC=C(/C=N/OC)CC1`, the inhibition at 250 µM in experiment [1] and in experiment [3] was > 40% in each case.
Turning to `C=CCOC(=O)NC[C@H]1OC(N(CC2=CC[C@@H](C(=C)C)CC2)OC)[C@H](O)[C@@H](O)[C@@H]1O` (stereo not given in full), the inhibition at 250 µM in experiment [1] and in [3] was > 40% in each case. Moreover, the values for the negative-log IC50 (pIC50) in experiment [6] and in [8] were 3.85 and 3.63, respectively.
With `C=C(C)[C@@H]1CC=C(CN(OC)C2O[C@H](CO)[C@@H](N=[N+]=[N-])[C@H](O)[C@H]2O)CC1` (stereo not given in full), the inhibition at 250 µM in experiment [1] and in experiment [3] was > 40% throughout. Besides, the pIC50 in experiment [6] is 5.40; in [8], 4.66.
Consider `C=C(C)[C@@H]1CC=C(CN(OC)C2O[C@H](CN=[N+]=[N-])[C@@H](O)[C@H](O)[C@H]2O)CC1` (stereo not given in full), for which the inhibition at 250 µM in experiment [1] and in [3] was > 40% in each case. For the same molecule, the pIC50 in experiment [6] was 3.79; in experiment [8] it was 3.74.
With `C=CCOC(=O)N[C@H]1C(N(CC2=CC[C@@H](C(=C)C)CC2)OC)O[C@H](CO)[C@@H](O)[C@@H]1O` (stereo not given in full), the inhibition at 250 µM in experiment [1] and in [3] was > 40% in each case. Further, the pIC50 in experiment [6] was 3.94; in experiment [8], 3.08.
`C=C(C)[C@@H]1CC=C(CN(OC)C2O[C@H](CO)[C@@H](O)[C@H](NC(=O)CCCCCCCCC)[C@H]2O)CC1` (stereo not given in full): the inhibition at 250 µM in [1] and in [3] was > 40% throughout. The result in [2], in experiment [4], in experiment [5], in experiment [7], in experiment [10] and in experiment [11] was Active. In [12], the result was Active. The pIC50 in experiment [6] was 4.85; in experiment [8], 4.72. For the same molecule, in [9], the inhibition entry was “Active”.
For `C=C(C)[C@@H]1CC=C(CN(OC)[C@@H]2O[C@H](CO)[C@@H](O)[C@H](O)[C@H]2NC(=O)N(C)N=O)CC1`, the inhibition at 250 µM in experiment [1] and in experiment [3] was > 40% throughout. The pIC50 in [6] is 3.73; in experiment [8] it was 3.63.
Take `C=C(C)[C@@H]1CC=C(CN(OC)C2OC[C@@H](O)[C@H](O)[C@H]2O)CC1` (stereo not given in full): the inhibition at 250 µM in [1] and in [3] was > 40% each time. In addition, the pIC50 in experiment [6] is 3.69; in [8], 3.82.
Turning to `C=C(C)[C@@H]1CC=C(CN(OC)C2OC[C@@H](N=[N+]=[N-])[C@H](O)[C@H]2O)CC1` (stereo not given in full), the inhibition at 250 µM in experiment [1] and in experiment [3] was > 40% throughout. The pIC50 in [6] is 4.12; in [8] it was 3.77.
For `C=C(C)[C@@H]1CC=C(CO)CC1` [PERILLYL ALCOHOL], the outcome in [2], in experiment [4], in [5], in experiment [7], in [11] and in [12] was inactive. In addition, the pIC50 in [6] was 3.46; in experiment [8] it was 3.42. Also, the inhibition entry in [9] is “inactive”.
